Pf Dd2 inh = P. falciparum Dd2 growth inhibition. activity change, % at 10 µM. actives 2.3% (n = 94,000). SYBR Green, 72 h; active compounds read low; in the data active = activity change below about -80%; inconclusive = no clear call, values can overlap the other calls
T cruzi growth-1 = T. cruzi proliferation inhibition. AID 624255. inhibition, % at 8.34 µM. actives 5.9% (n = 77,000). T. cruzi beta-gal in NIH3T3, GalScreen luminescence, 90 h;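 active = mean inhibition above about 93%, with at least 55% of replicates each passing it, limit read from the data, passing the limit was not always enough; inconclusive = only one of those two conditions holds; inactive = neither condition holds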
IDH1 mut inh = blocks human IDH1 R132H reductase activity; inhibition, % at 10 µM; actives 0.18% (n = 70,000); diaphorase/resazurin fluorescence, 60 min; O75874; in the data active = inhibition above about 34%; inconclusive = no clear call, values can overlap the other calls; inactive = below about 11%;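 note: 0% = DMSO and 100% = no enzyme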
GASC1 inh = blocks human GASC-1 (KDM4C) demethylase activity | Q9H3R0 | GST-KDM4C 2-372, H3K9me3 peptide, LANCE TR-FRET | inhibition, % at 12.5 µM | actives 0.15% (n = 96,000) | AID 720574;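 active = mean replicate inhibition above about 25%, with at least 55% of replicates also reaching it, limit read from the data, passing the limit was not always enough; inconclusive = only one of those two conditions met; inactive = neither condition met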
Target sequence (Q9H3R0 2-372 limits assumed): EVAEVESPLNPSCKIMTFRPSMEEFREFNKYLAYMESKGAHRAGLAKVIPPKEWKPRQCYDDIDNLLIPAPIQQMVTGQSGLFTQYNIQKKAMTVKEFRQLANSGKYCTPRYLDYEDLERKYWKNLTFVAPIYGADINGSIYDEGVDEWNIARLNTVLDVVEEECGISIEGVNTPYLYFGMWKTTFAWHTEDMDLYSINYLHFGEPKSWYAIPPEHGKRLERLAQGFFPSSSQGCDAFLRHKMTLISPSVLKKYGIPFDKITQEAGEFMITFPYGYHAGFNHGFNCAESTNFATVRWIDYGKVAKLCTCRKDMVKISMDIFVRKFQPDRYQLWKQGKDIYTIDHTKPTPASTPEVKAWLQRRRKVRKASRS
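reagent = H3K9me3 peptide substrate, Fe(II), 2-oxoglutarate | system = GST-tagged GASC-1 (JMJD2C) catalytic fragment, aa 2-372 | amount = enzyme final amount 10 nM | read-out = Fall in 671/618 emission ratio as inhibition | medium = HEPES buffer, pH 7.5, plus ascorbate | schedule = 30 min reaction, 60 min detection, RT | measured by = LANCE TR-FRET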
T cruzi growth-2 = Trypanosoma cruzi proliferation inhibition. shares compounds with T cruzi growth-1. T. cruzi beta-gal in NIH3T3, GalScreen luminescence, 90 h. inhibition, % at 8.35 µM. actives 72% (n = 5,600). AID 651739;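 active = mean replicate inhibition above about 95% and at least 55% of replicates individually reaching it, limit read from the data; inconclusive = only one of the two criteria is met; inactive = neither criterion is met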
T cruzi growth-3 = inhibitors of T. cruzi proliferation; shares compounds with T cruzi growth-1; AID 651740; actives 21% (n = 5,600); inhibition, % at 2.09 µM; T. cruzi beta-gal in NIH3T3, GalScreen luminescence, 90 h;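 active = mean inhibition above about 95%, with at least 55% of replicates also reaching it, limit read from the data; inconclusive = meets just one of the two conditions; inactive = meets neither condition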;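 note: plate controls were neutral control median for no effect and positive control median for full effect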
3T3 cytotox = kills mouse NIH/3T3 fibroblasts; AID 651742; cytotoxicity (signal decrease), % at 8.35 µM; NIH/3T3 viability, CellTiter-Glo ATP luminescence, 90 h; shares compounds with T cruzi growth-1; actives 14% (n = 5,600);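 active = mean signal decrease across replicates above about 35% based on untreated-well scatter, with enough replicates individually passing, limit read from the data; inconclusive = no rule stated though some were filed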;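 note: 0% = median of neutral control wells and 100% = median of positive control wells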
NIH3T3 tox 2 = kills mouse NIH/3T3 fibroblasts; shares compounds with T cruzi growth-1; actives 56% (n = 5,600); AID 651744; NIH/3T3 viability, CellTiter-Glo ATP luminescence, 90 h; inhibition, % at 24.9 µM;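 active = mean loss of cell viability signal at or above a set limit, and enough replicates individually reaching it; inconclusive = meets only the mean limit or only the replicate share; inactive = meets neither condition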;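 note: 0% = median of neutral control wells and 100% = median of positive control wells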
An asterisk follows results filed as active; ? = inconclusive; . = no result shown. A selection: hits, their analogues and other compounds. The true share with any hit is near 5.8%.

SMILES	Pf Dd2 inh	T cruzi growth-1	IDH1 mut inh	GASC1 inh	T cruzi growth-2	T cruzi growth-3	3T3 cytotox	NIH3T3 tox 2
CC(C)NC(=O)N1[C@H](CO)[C@@H](c2ccc(C#CC3CC3)cc2)[C@@H]1C#N	-33	?	.	0	107*	77	-5	9
COC(=O)c1ccccc1NC(=O)C1=C(C)NC(=S)NC1c1cc(Cl)cc(OC)c1OC(C)C (configuration not stated)	.	.	0	.	.	.	.	.
C[C@@H]1CN([C@H](C)CO)C(=O)c2cc(NC(=O)CCCCCC(=O)Nc3ccccc3N)ccc2O[C@@H]1CN(C)Cc1ccc(Oc2ccccc2)cc1	-60	.	.	11	.	.	.	.
Cc1ccc(S(=O)(=O)Nc2ccc3c(c2)C(=O)N([C@H](C)CO)C[C@H](C)[C@@H](CN(C)S(=O)(=O)c2ccc(Cl)cc2)OCCCC[C@H](C)O3)cc1	-53	89	5	-2	.	.	.	.
C[C@@H]1CN([C@H](C)CO)C(=O)Cc2cc(NC(=O)Cc3cn(C)c4ccccc34)ccc2O[C@H]1CN(C)Cc1ccc(C(=O)Nc2ccccc2N)cc1	-16	?	-1	-1	91	37	5	15
C[C@H]1CN([C@@H](C)CO)S(=O)(=O)c2ccc(C3=CCCCC3)cc2O[C@@H]1CN(C)C(=O)C1CCCCC1	-36	121*	.	1	103*	99*	-12	105*
O=[N+]([O-])c1ccccc1S(=O)(=O)NCCOc1ccc(Cl)cc1	.	.	0	.	.	.	.	.
CN(C)CC#Cc1ccc([C@H]2[C@@H](CO)N3CCCCN(C(=O)Nc4ccc(F)cc4)C[C@H]23)cc1	-47	53	.	2	.	.	.	.
COCC(=O)Nc1ccc2c(c1)[C@H]1C[C@@H](CC(=O)NCc3ccc(-c4ccccc4)cc3)O[C@H](CO)[C@H]1O2	-42	102*	0	-2	12	-5	8	17
Cc1ccc(NC(=O)C(C)Sc2nnc(-c3ccc([N+](=O)[O-])cc3)n2-c2ccccc2)cc1 (configuration not stated)	.	.	0	.	.	.	.	.
CO[C@H]1CN(C)C(=O)c2cc(NC(=O)NC3CCCCC3)ccc2OC[C@H](C)N(CCc2ccccc2)C[C@@H]1C	-34	86	1	2	.	.	.	.
Cc1cccc(NC(=O)C2CN(S(=O)(=O)c3ccccc3)CCN2S(=O)(=O)c2ccccc2)c1 (configuration not stated)	.	.	0	.	.	.	.	.
C[C@@H]1CN([C@H](C)CO)C(=O)c2c(c3ccccc3n2C)-c2ccccc2CO[C@H]1CN(C)C(=O)Cc1ccccc1	-22	.	.	.	.	.	.	.
C[C@@H]1CN([C@@H](C)CO)C(=O)c2cc(NC(=O)Nc3ccc(C(F)(F)F)cc3)ccc2O[C@@H](C)CCCCO[C@H]1CN(C)S(=O)(=O)c1cccs1	-40	100*	.	0	105*	112*	25	16
Cc1ccc(S(=O)(=O)Nc2ccc3c(c2)C(=O)N([C@@H](C)CO)C[C@@H](C)[C@H](CN(C)C(=O)Nc2ccc(C(F)(F)F)cc2)OCCCC[C@@H](C)O3)cc1	5	100*	-2	-1	102*	113*	32	36*
C[C@@H]1CN([C@H](C)CO)C(=O)c2cc(C#CCN(C)C)cnc2O[C@H]1CN(C)Cc1ccc(-c2ccccc2)cc1	.	109*	.	0	111*	116*	?	104*
C[C@@H]1CN([C@@H](C)CO)C(=O)c2cc(C#Cc3ccccc3)cnc2O[C@H]1CN(C)S(=O)(=O)c1ccccc1F	-66	90	0	.	.	.	.	.
CCC[C@H]1CC2=C(C[C@@H](CC)CC3=C1C(=O)OC3=O)C(=O)OC2=O	.	.	5	.	.	.	.	.
C[C@@H]1CCCCO[C@@H](CN(C)Cc2ccc(Cl)c(Cl)c2)[C@@H](C)CN([C@@H](C)CO)C(=O)c2cc(NC(=O)Nc3ccc(F)cc3)ccc2O1	-52	109*	.	0	?	109*	4	27
CCCN1C[C@@H](C)[C@H](OC)CN(C)C(=O)c2cc(NS(=O)(=O)c3ccccc3)ccc2OC[C@H]1C	-66	91*	0	1	98*	41	2	-5
C/C=C/c1ccc([C@@H]2[C@@H](CO)N(C(=O)CC)[C@H]2CNC(=O)CC2CC2)cc1	20	20	.	-1	.	.	.	.
Cc1ccc(NC(=O)CSc2nnc(-c3ccccc3F)n2C)cc1[N+](=O)[O-]	.	.	0	.	.	.	.	.
COc1ccc(-c2ccc(C#N)c(SCC(=O)Nc3cccc(C(F)(F)F)c3)n2)cc1	.	.	0	.	.	.	.	.
C[C@@H]1CN([C@@H](C)CO)C(=O)c2cc(NC(=O)Nc3ccc(F)cc3)ccc2O[C@@H](C)CCCCO[C@H]1CN(C)S(=O)(=O)c1ccccc1	-73	106*	.	0	112*	-49	14	5
COc1ccc(-c2ccc([C@@H]3[C@H](CO)N4CCCCN(C(=O)c5ccc6c(c5)OCO6)C[C@@H]34)cc2)cc1	-32	108*	.	-1	?	58	21	104*
SMILES	Pf Dd2 inh	T cruzi growth-1	IDH1 mut inh	GASC1 inh	T cruzi growth-2	T cruzi growth-3	3T3 cytotox	NIH3T3 tox 2
Cc1ccc2nc(SCc3nc4ccccc4n3C)[nH]c2c1	.	.	0	.	.	.	.	.
COc1ccc(S(=O)(=O)N(C)C[C@H]2OCc3ccccc3-c3c(n(C)c4ccccc34)C(=O)N([C@H](C)CO)C[C@H]2C)cc1	-72	61	-1	1	.	.	.	.
COCC(=O)Nc1ccc2c(c1)[C@H]1C[C@H](CC(=O)NCc3ccc(-c4ccccc4)cc3)O[C@@H](CO)[C@H]1O2	5	47	-1	-1	.	.	.	.
COc1ccc(NC(=O)Nc2ccc3c(c2)C(=O)N([C@@H](C)CO)C[C@H](C)[C@H](CN(C)Cc2ccc(Cl)c(Cl)c2)OCCCC[C@@H](C)O3)cc1	-39	125*	0	0	101*	115*	11	-8
COc1ccc(CN(C)C[C@H]2OCCCC[C@H](C)Oc3ccc(NS(=O)(=O)c4ccc(Cl)cc4)cc3C(=O)N([C@@H](C)CO)C[C@@H]2C)cc1	-41	?	2	-1	101*	37	6	104*
COc1ccc(S(=O)(=O)N(C)C[C@H]2Oc3ccc(NC(=O)Nc4ccc(C(F)(F)F)cc4)cc3C(=O)N([C@H](C)CO)C[C@H]2C)cc1	-18	?	0	-3	103*	25	42*	51*
CCC(Sc1nc2ccccc2s1)C(=O)Nc1ccc(Br)cc1 (configuration not stated)	.	.	0	.	.	.	.	.
C[C@H]1CN([C@@H](C)CO)S(=O)(=O)c2ccc(Br)cc2O[C@@H]1CN(C)Cc1ccncc1	-23	99*	-1	0	96*	55	6	9
O=C(CCCCCCC(=O)Nc1ccccc1O)N/N=C/c1ccc(OCc2ccccc2)cc1O	.	.	0	.	.	.	.	.
C[C@H](CO)N1C[C@H](C)[C@@H](CN(C)Cc2ccc(C(F)(F)F)cc2)Oc2ccc(NC(=O)c3ccncc3)cc2CC1=O	-7	96*	1	1	105*	33	14	59*
